Test [1] has as its target T1, Peptidyl-prolyl cis-trans isomerase FKBP5 (Homo sapiens, UniProt Q13451).
T1 sequence (Q13451 whole entry): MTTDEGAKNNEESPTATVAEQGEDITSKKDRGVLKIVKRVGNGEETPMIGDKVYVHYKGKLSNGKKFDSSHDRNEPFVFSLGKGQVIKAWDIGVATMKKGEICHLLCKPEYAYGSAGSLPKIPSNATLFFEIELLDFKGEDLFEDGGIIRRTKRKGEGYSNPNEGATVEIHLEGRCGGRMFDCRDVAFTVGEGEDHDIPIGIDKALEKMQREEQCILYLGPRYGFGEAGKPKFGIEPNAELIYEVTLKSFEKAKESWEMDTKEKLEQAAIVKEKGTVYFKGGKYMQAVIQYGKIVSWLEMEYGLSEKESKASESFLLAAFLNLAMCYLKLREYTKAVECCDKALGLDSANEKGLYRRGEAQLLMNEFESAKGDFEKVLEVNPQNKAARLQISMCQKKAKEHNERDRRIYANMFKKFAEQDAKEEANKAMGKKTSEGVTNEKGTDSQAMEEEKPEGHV
Put plainly: Displacement of fluorescent tracer 5-(3-(4-((1S,5S,6S)-10-(3,5-dichlorophenylsulfonyl)-2-oxo-3-(pyridin-3-ylmethyl)-3,10-diazabicyclo[4.3.1]decan-5-yl)-1H-1,2,3-triazol-1-yl)propylcarbamoyl)-2-(6-(dimethylamino)-3-(dimethyliminio)-3H-xanthen-9-yl)benzoate from recombinant full length C-terminal FLAG-tagged FKBP51 (unknown origin) expressed in Escherichia coli BL21 (DE3) cells incubated for 30 mins by fluorescence polarisation competition binding assay. On the technique in general: Fluorescence polarisation rises when a labelled molecule tumbles more slowly, as on binding a larger partner.

The target in test [2] is T2, Peptidyl-prolyl cis-trans isomerase FKBP4 (Homo sapiens, UniProt Q02790).
T2 sequence (Q02790 whole entry): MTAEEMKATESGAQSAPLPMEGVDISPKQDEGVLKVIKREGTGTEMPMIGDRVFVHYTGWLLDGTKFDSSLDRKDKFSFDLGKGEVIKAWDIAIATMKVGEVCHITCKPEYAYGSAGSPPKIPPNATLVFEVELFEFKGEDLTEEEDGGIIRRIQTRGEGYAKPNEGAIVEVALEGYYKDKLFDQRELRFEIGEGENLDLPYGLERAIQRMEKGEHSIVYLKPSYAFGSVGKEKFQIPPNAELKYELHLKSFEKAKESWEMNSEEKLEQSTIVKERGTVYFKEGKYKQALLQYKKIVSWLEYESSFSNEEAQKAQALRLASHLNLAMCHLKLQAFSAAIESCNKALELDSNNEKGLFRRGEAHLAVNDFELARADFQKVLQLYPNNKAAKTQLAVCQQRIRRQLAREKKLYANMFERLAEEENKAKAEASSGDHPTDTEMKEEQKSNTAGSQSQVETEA
Put plainly: Displacement of fluorescent tracer 5-(3-(4-((1S,5S,6S)-10-(3,5-dichlorophenylsulfonyl)-2-oxo-3-(pyridin-3-ylmethyl)-3,10-diazabicyclo[4.3.1]decan-5-yl)-1H-1,2,3-triazol-1-yl)propylcarbamoyl)-2-(6-(dimethylamino)-3-(dimethyliminio)-3H-xanthen-9-yl)benzoate from recombinant full length C-terminal FLAG-tagged FKBP52 (unknown origin) expressed in Escherichia coli BL21 (DE3) cells incubated for 30 mins by fluorescence polarisation competition binding assay. The gist of the method: (§1)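 Competitive FP in 150 mM NaCl, 20 mM HEPES pH 8.0, 0.002% Triton X-100. Ligand 1:1 serially diluted in DMSO and premixed with fluorescent tracer, tracer working solution 11.9 nM (FKBP12.6, 51FK1, 52FK1) or 5.95 nM (FKBP12) before final 10-fold dilution into protein. 30 min at room temperature, read at ex/em 535/590 nm. Weighted SD from at least two independent runs.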

A short description of test [3]: (§2) Selectivity ratio of Kd for displacement of fluorescent tracer 5-(3-(4-((1S,5S,6S)-10-(3,5-dichlorophenylsulfonyl)-2-oxo-3-(pyridin-3-ylmethyl)-3,10-diazabicyclo[4.3.1]decan-5-yl)-1H-1,2,3-triazol-1-yl)propylcarbamoyl)-2-(6-(dimethylamino)-3-(dimethyliminio)-3H-xanthen-9-yl)benzoate from recombinant full length C-terminal FLAG-tagged FKBP52 (unknown origin) to Kd for displacement of fluorescent tracer 5-(3-(4-((1S,5S,6S)-10-(3,5-dichlorophenylsulfonyl)-2-oxo-3-(pyridin-3-ylmethyl)-3,10-diazabicyclo[4.3.1]decan-5-yl)-1H-1,2,3-triazol-1-yl)propylcarbamoyl)-2-(6-(dimethylamino)-3-(dimethyliminio)-3H-xanthen-9-yl)benzoate from recombinant full length C-terminal FLAG-tagged FKBP51 (unknown origin).

Test [4] deals with Peptidyl-prolyl cis-trans isomerase FKBP1A (Homo sapiens, UniProt P62942). Put plainly: Displacement of fluorescent tracer 5-(3-(4-((1S,5S,6S)-10-(3,5-dichlorophenylsulfonyl)-2-oxo-3-(pyridin-3-ylmethyl)-3,10-diazabicyclo[4.3.1]decan-5-yl)-1H-1,2,3-triazol-1-yl)propylcarbamoyl)-2-(6-(dimethylamino)-3-(dimethyliminio)-3H-xanthen-9-yl)benzoate from recombinant full length C-terminal FLAG-tagged FKBP12 (unknown origin) expressed in Escherichia coli BL21 ([…]) cells incubated for 30 mins by fluorescence polarisation competition binding assay. The gist of the method:
as §1

The nature of test [5]: as §2, with “FJBP12” for “FKBP52 (unknown origin)”.
For test [6], the target named is Peptidyl-prolyl cis-trans isomerase FKBP1B (Homo sapiens, UniProt P68106). Put plainly: Displacement of fluorescent tracer 5-(3-(4-((1S,5S,6S)-10-(3,5-dichlorophenylsulfonyl)-2-oxo-3-(pyridin-3-ylmethyl)-3,10-diazabicyclo[4.3.1]decan-5-yl)-1H-1,2,3-triazol-1-yl)propylcarbamoyl)-2-(6-(dimethylamino)-3-(dimethyliminio)-3H-xanthen-9-yl)benzoate from recombinant full length C-terminal FLAG-tagged FKBP12.6 (unknown origin) expressed in Escherichia coli BL21 (DE3) cells incubated for 30 mins by fluorescence polarisation competition assay. The gist of the method: as §1
Peptidyl-prolyl cis-trans isomerase FKBP1B, sequence (P68106 whole entry): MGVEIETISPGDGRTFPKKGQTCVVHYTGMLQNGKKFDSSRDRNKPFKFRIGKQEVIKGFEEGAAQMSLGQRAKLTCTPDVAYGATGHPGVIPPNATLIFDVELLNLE

Test [7] can be described thus: as §2, with “FKBP12.6” for “FKBP52”.

pKd: −log10 of the molar value.

Peptidyl-prolyl cis-trans isomerase FKBP1A, sequence (P62942 whole entry): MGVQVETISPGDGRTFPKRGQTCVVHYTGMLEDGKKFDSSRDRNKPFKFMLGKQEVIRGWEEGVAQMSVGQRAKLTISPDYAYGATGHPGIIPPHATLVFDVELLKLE

In the case of `COc1ccc(CC[C@H]2OC(=O)[C@@H]3CCCCN3C(=O)[C@@H](C3CCCCC3)c3cc(OC)c(OC)c(c3)OCCOC/C=C\COc3cccc2c3)cc1OC`, the pKd in test [1] was 6.86; in test [2], < 5.00; in test [4], 6.46; in test [6], 6.52. In addition, the values for the Selectivity ratio in test [3], in test [5] and in test [7] were > 73, 2.5 and 2.2, respectively.

Turning to `COc1ccc(CC[C@H]2OC(=O)[C@@H]3CCCCN3C(=O)[C@@H](C3CCCCC3)c3cc(OC)c(OC)c(c3)OCCCOCCCCOc3cccc2c3)cc1OC`, the pKd was 6.99 in test [1], < 5.00 in test [2], 6.45 in test [4] and 6.64 in test [6]. For the same compound, the Selectivity ratio in test [3] was > 97; in test [5] it was 3.4; in test [7], 2.2.

As for `COc1ccc(CC[C@H]2OC(=O)[C@@H]3CCCCN3C(=O)[C@@H](C3CCCCC3)c3cc(OC)c(OC)c(c3)OCCOCCCCOc3cccc2c3)cc1OC`, the pKd is 7.21 in test [1], < 5.00 in test [2], 6.87 in test [4] and 6.94 in test [6]. Moreover, the values for the Selectivity ratio in test [3], in test [5] and in test [7] were > 164, 2.2 and 1.9, respectively.

On to `COc1ccc(CC[C@H]2OC(=O)[C@@H]3CCCCN3C(=O)[C@@H](C3CCCCC3)c3cc(OC)c(OC)c(c3)OCCCOC/C=C\COc3cccc2c3)cc1OC`, for which the pKd was 6.84 in test [1], < 5.00 in test [2], 6.31 in test [4] and 6.45 in test [6]. Further, the Selectivity ratio in test [3] was > 69; in test [5], 3.4; in test [7], 2.3.

Consider `COc1ccc(CC[C@H]2OC(=O)[C@@H]3CCCCN3C(=O)[C@@H](C3CCCCC3)c3cc(OC)c(c(OC)c3)OCCCOC/C=C/COc3cccc2c3)cc1OC`, for which the pKd was 7.08 in test [1], < 5.00 in test [2], 6.23 in test [4] and 6.47 in test [6]. The Selectivity ratio is > 119 in test [3], 7 in test [5] and 3.9 in test [7].

Regarding `COc1ccc(CC[C@H]2OC(=O)[C@@H]3CCCCN3C(=O)[C@@H](C3CCCCC3)c3cc(OC)c(c(OC)c3)OC/C=C/COc3cccc2c3)cc1OC`, the pKd in test [1] was 7.05; in test [2], < 5.00; in test [4], 6.11; in test [6] it was 6.22. Also, the Selectivity ratio in test [3] was > 112; in test [5], 8.6; in test [7], 6.8.

Regarding `COc1ccc(CC[C@H]2OC(=O)[C@@H]3CCCCN3C(=O)[C@@H](C3CCCCC3)c3cc(OC)c(OC)c(c3)OCC/C=C\COc3cccc2c3)cc1OC`, the pKd was 7.15 in test [1], < 5.00 in test [2], 6.86 in test [4] and 6.94 in test [6]. Further, the Selectivity ratio in test [3] is > 141; in test [5] it was 2; in test [7], 1.6.

Regarding `COc1ccc(CC[C@H]2OC(=O)[C@@H]3CCCCN3C(=O)[C@@H](C3CCCCC3)c3cc(OC)c(OC)c(c3)OCCOCC(=O)CCOc3cccc2c3)cc1OC`, the pKd in test [1] was 7.55; in test [2], 5.41; in test [4], 7.21; in test [6], 7.28. For the same compound, the results for the Selectivity ratio in test [3], in test [5] and in test [7] were 138, 2.2 and 1.9, respectively.

For `COc1ccc(CC[C@H]2OC(=O)[C@@H]3CCCCN3C(=O)[C@@H](C3CCCCC3)c3cc(OC)c(c(OC)c3)OCCCCCOc3cccc2c3)cc1OC`, the pKd was 6.92 in test [1], < 5.00 in test [2], 5.83 in test [4] and 6.07 in test [6]. Further, the Selectivity ratio in test [3] is > 84; in test [5] it was 12.5; in test [7], 7.1.

With `COc1ccc(CC[C@H]2OC(=O)[C@@H]3CCCCN3C(=O)[C@@H](C3CCCCC3)c3cc(OC)c(OC)c(c3)OCCCCOc3cccc2c3)cc1OC`, the pKd in test [1] is 7.54; in test [2], 5.35; in test [4], 6.95; in test [6] it was 7.21. For the same compound, the Selectivity ratio was determined as 154 in test [3], 3.8 in test [5] and 2.1 in test [7].

Turning to `COc1ccc(CC[C@H]2OC(=O)[C@@H]3CCCCN3C(=O)[C@@H](C3CCCCC3)c3cc(OC)c(OC)c(c3)OCCOc3cccc2c3)cc1OC`, the negative-log Kd (pKd) in test [1] was 7.26; in test [2], 5.04; in test [4], 6.61; in test [6], 7.09. In addition, the figures for the Selectivity ratio in test [3], in test [5] and in test [7] were > 165, 4.5 and 1.5, respectively.

Regarding `COc1ccc(CC[C@H]2OC(=O)[C@@H]3CCCCN3C(=O)[C@@H](C3CCCCC3)c3cc(OC)c(OC)c(c3)OCCCCCOc3cccc2c3)cc1OC`, the pKd is 7.34 in test [1], < 5.00 in test [2], 6.90 in test [4] and 7.00 in test [6]. The Selectivity ratio was > 217 in test [3], 2.7 in test [5] and 2.2 in test [7].

As to `COc1ccc(CC[C@H]2OC(=O)[C@@H]3CCCCN3C(=O)[C@@H](C3CCCCC3)c3cc(OC)c(OC)c(c3)OCCC(=O)COc3cccc2c3)cc1OC`, the negative logarithm of the Kd (pKd) is 7.92 in test [1], 5.45 in test [2], 7.23 in test [4] and 7.49 in test [6]. In addition, the Selectivity ratio is 294 in test [3], 4.9 in test [5] and 2.7 in test [7].

As to `COc1ccc(CC[C@H]2OC(=O)[C@@H]3CCCCN3C(=O)[C@@H](C3CCCCC3)c3cc(OC)c(OC)c(c3)OC[C@H](O)[C@@H](O)COc3cccc2c3)cc1OC`, the pKd in test [1] is 7.77; in test [2], 5.41; in test [4], 7.36; in test [6] it was 7.72. For the same compound, the results for the Selectivity ratio in test [3], in test [5] and in test [7] were 227, 2.6 and 1.1, respectively.

One may read the pKd as the Kd on a negative log10 scale, so that one unit is a factor of ten.

These data come from ChEMBL document CHEMBL4834405, “Structure-Based Design of High-Affinity Macrocyclic FKBP51 Inhibitors” (J Med Chem, 2021).
